# Screens from PubChem.
# Pf Dd2 growth: P. falciparum Dd2 growth inhibition; activity change, % at 10 µM; actives 2.3% (n = 94,000); SYBR Green, 72 h; active compounds read low; in the data active = activity change below about -80%; inconclusive = no clear call, values can overlap the other calls
# GASC1 inh: inhibitors of human demethylase GASC-1 KDM4C; actives 0.15% (n = 96,000); AID 720574; GST-KDM4C 2-372, H3K9me3 peptide, LANCE TR-FRET; inhibition, % at 12.5 µM; Q9H3R0;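 active = mean replicate inhibition above about 25%, with at least 55% of replicates also reaching it, limit read from the data, passing the limit was not always enough; inconclusive = only one of those two conditions met; inactive = neither condition met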
#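 System – N-terminal GST-fused human GASC-1 (KDM4C) fragment, residues 2-372 · Input – enzyme final amount 10 nM · Technique – LANCE TR-FRET, Eu antibody, ULight-streptavidin, EDTA, ex 340 nm, em 618/671 nm · Medium – HEPES buffer, pH 7.5, plus ascorbate · Incubation – enzyme reaction 30 min, then detection 60 min, both room temperature · Reagent – H3K9me3 peptide with Fe(II)/2OG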
# IDH1 R132H inh: blocks human IDH1 R132H reductase activity; diaphorase/resazurin fluorescence, 60 min; AID 624101; inhibition, % at 10 µM; actives 0.18% (n = 70,000); O75874; in the data active = inhibition above about 34%; inconclusive = no clear call, values can overlap the other calls; inactive = below about 11%;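 also: 0% = DMSO and 100% = no enzyme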
# Target sequence (O75874 whole entry R132H): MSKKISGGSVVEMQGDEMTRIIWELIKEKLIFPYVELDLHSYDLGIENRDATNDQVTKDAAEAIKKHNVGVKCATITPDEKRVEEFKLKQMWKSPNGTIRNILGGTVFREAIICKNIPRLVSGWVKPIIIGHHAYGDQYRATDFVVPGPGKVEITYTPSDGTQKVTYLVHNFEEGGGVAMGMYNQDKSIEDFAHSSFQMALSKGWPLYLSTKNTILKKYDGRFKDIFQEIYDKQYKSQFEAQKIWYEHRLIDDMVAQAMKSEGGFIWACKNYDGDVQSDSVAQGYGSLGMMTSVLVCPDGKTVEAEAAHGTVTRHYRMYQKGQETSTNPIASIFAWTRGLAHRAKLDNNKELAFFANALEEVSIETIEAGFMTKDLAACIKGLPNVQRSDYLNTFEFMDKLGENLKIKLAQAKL
# T cruzi growth-1: blocks T. cruzi growth in NIH3T3 culture; T. cruzi beta-gal in NIH3T3, GalScreen luminescence, 90 h; inhibition, % at 8.34 µM; actives 5.9% (n = 77,000); AID 624255;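 active = mean inhibition above about 93%, with at least 55% of replicates each passing it, limit read from the data, passing the limit was not always enough; inconclusive = only one of those two conditions holds; inactive = neither condition holds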
# T cruzi growth-2: Trypanosoma cruzi proliferation inhibition; shares compounds with T cruzi growth-1; AID 651739; inhibition, % at 8.35 µM; T. cruzi beta-gal in NIH3T3, GalScreen luminescence, 90 h; actives 72% (n = 5,600);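 active = mean replicate inhibition above about 95% and at least 55% of replicates individually reaching it, limit read from the data; inconclusive = only one of the two criteria is met; inactive = neither criterion is met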
# T cruzi growth-3: inhibitors of T. cruzi proliferation; shares compounds with T cruzi growth-1; T. cruzi beta-gal in NIH3T3, GalScreen luminescence, 90 h; inhibition, % at 2.09 µM; actives 21% (n = 5,600); AID 651740;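 active = mean inhibition above about 95%, with at least 55% of replicates also reaching it, limit read from the data; inconclusive = meets just one of the two conditions; inactive = meets neither condition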;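 also: plate controls were neutral control median for no effect and positive control median for full effect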
# NIH3T3 tox: kills mouse NIH/3T3 fibroblasts; shares compounds with T cruzi growth-1; NIH/3T3 viability, CellTiter-Glo ATP luminescence, 90 h; cytotoxicity (signal decrease), % at 8.35 µM; actives 14% (n = 5,600);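 active = mean signal decrease across replicates above about 35% based on untreated-well scatter, with enough replicates individually passing, limit read from the data; inconclusive = no rule stated though some were filed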;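 also: 0% = median of neutral control wells and 100% = median of positive control wells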
# NIH3T3 tox 2: NIH/3T3 (mouse) viability loss | shares compounds with T cruzi growth-1 | NIH/3T3 viability, CellTiter-Glo ATP luminescence, 90 h | inhibition, % at 24.9 µM | actives 56% (n = 5,600);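 active = mean loss of cell viability signal at or above a set limit, and enough replicates individually reaching it; inconclusive = meets only the mean limit or only the replicate share; inactive = meets neither condition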;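 also: 0% = median of neutral control wells and 100% = median of positive control wells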
# * hit, by the source's call; ? = inconclusive; . = no result shown. An excerpt weighted towards active compounds, which were near 5.9% of everything screened.
SMILES,Pf Dd2 growth,GASC1 inh,IDH1 R132H inh,T cruzi growth-1,T cruzi growth-2,T cruzi growth-3,NIH3T3 tox,NIH3T3 tox 2
C[C@@H]1CCCCO[C@@H](CN(C)CC2CCCCC2)[C@@H](C)CN([C@@H](C)CO)C(=O)c2cc(NC(=O)Nc3ccc(F)cc3)ccc2O1,-77,0,2,119*,103*,93,30,104*
C[C@@H]1CN([C@@H](C)CO)C(=O)Cc2cc(NC(=O)Cc3cn(C)c4ccccc34)ccc2O[C@@H]1CN(C)Cc1ccc(Cl)c(Cl)c1,-39,-1,.,82,.,.,.,.
Cc1cc(OCC(=O)Nc2cccc3ncccc23)cc(C)c1Cl,.,.,-1,.,.,.,.,.
CN(C)c1ccc2c(c1)[C@H]1C[C@H](CC(=O)NCC3CC3)O[C@@H](CO)[C@H]1O2,12,19,-3,35,.,.,.,.
Cc1ccccc1CN(CC(N)=O)S(=O)(=O)c1ccc(Cl)cc1,.,.,0,.,.,.,.,.
CCC1=Nc2cc(C(=O)N(C)Cc3ccccc3)ccc2Sc2ccc(C)cc21,.,.,-1,.,.,.,.,.
Cc1noc(C)c1S(=O)(=O)Nc1ccc2c(c1)C(=O)N([C@H](C)CO)C[C@H](C)[C@@H](CN(C)Cc1ccc(C(F)(F)F)cc1)OCCCC[C@H](C)O2,-12,-2,.,100*,110*,107*,6,105*
COCC#Cc1cnc2c(c1)C(=O)N([C@H](C)CO)C[C@@H](C)[C@H](CN(C)C(=O)C1CC1)O2,12,0,.,97*,-14,-8,22,12
O=C(Nc1ccc(Cl)cc1)N1C[C@H]2[C@@H](c3ccccc31)[C@@H](CO)N2CC1CCCC1,-14,-1,.,108*,99*,78,2,50*
C[C@H]1CCCCO[C@@H](CN(C)S(=O)(=O)c2ccc(F)cc2)[C@@H](C)CN([C@@H](C)CO)C(=O)c2cc(N(C)C)ccc2O1,-1,1,.,81,.,.,.,.
C[C@@H]1CN([C@H](C)CO)S(=O)(=O)c2ccc(C#Cc3cccc(F)c3)cc2O[C@H]1CN(C)S(=O)(=O)c1ccccc1F,-76,0,0,111*,109*,106*,32,35*
CCCC#Cc1ccc2c(c1)O[C@@H](CN(C)C(=O)c1ccncc1)[C@@H](C)CN([C@H](C)CO)S2(=O)=O,-42,-3,-5,110*,97*,71,8,37*
C[C@H](CO)N1C[C@H](C)[C@@H](CN(C)C)Oc2cc(C#CC3CCCCC3)ccc2S1(=O)=O,-54,4,0,76,.,.,.,.
COCC(=O)Nc1ccc2c(c1)[C@H]1C[C@H](CC(=O)NCc3ccccc3OC)O[C@@H](CO)[C@H]1O2,0,1,-1,101*,3,0,-8,-12
C[C@H](CO)N1C[C@H](C)[C@H](CN(C)Cc2ccncc2)OCCCC[C@H](C)Oc2ccc(NC(=O)NC3CCCCC3)cc2C1=O,20,1,.,97*,106*,31,1,13
C[C@@H]1CCCCO[C@H](CN(C)S(=O)(=O)c2ccccc2)[C@H](C)CN([C@@H](C)CO)C(=O)c2cc(NS(=O)(=O)c3cccs3)ccc2O1,.,-1,-1,?,103*,46,-10,-8
COc1ccc(-c2cc(C)nc(SCC(=O)Nc3ccccc3F)n2)cc1,.,.,0,.,.,.,.,.
Cc1cc(OCC(=O)Nc2ccccc2N2CCN(C)CC2)cc(C)c1Cl,.,.,0,.,.,.,.,.
Cc1ccc(-n2c(C)nnc2SCC(=O)Nc2ccc(Br)c(C)c2)cc1C,.,.,0,.,.,.,.,.
C[C@@H]1CN([C@H](C)CO)C(=O)c2cccc(NC(=O)c3ccc(-c4nccs4)cc3)c2O[C@H]1CN(C)Cc1ccc(Oc2ccccc2)cc1,-52,-6,2,78,.,.,.,.
C[C@H](CO)N1C[C@H](C)[C@H](CN(C)S(=O)(=O)c2ccccc2F)Oc2cc(-c3ccncc3)ccc2S1(=O)=O,-36,1,0,.,.,.,.,.
COc1ccc(NC(=O)c2ccco2)cc1NC(=O)COc1cc(C)c(Cl)c(C)c1,.,.,-1,.,.,.,.,.
Cc1c(NS(=O)(=O)c2cccc3nonc23)c(=O)n(-c2ccccc2)n1C,.,.,0,.,.,.,.,.
